Reference: ChEMBL document CHEMBL3352217, “Expanding the results of a high throughput screen against an isochorismate-pyruvate lyase to enzymes of a similar scaffold or mechanism” (Bioorg Med Chem, 2014)

How the values were obtained:
[1] = target: T1, Bifunctional chorismate mutase/prephenate dehydratase (Escherichia coli (strain K12), UniProt P0A9J8); assay: Inhibition of Escherichia coli K-12 EcCM expressed in Escherichia coli BL21 Star (DE3) pLysS using chorismate as substrate assessed as disappearance of chorismate by stopped-flow analysis
T1 sequence (P0A9J8 whole entry): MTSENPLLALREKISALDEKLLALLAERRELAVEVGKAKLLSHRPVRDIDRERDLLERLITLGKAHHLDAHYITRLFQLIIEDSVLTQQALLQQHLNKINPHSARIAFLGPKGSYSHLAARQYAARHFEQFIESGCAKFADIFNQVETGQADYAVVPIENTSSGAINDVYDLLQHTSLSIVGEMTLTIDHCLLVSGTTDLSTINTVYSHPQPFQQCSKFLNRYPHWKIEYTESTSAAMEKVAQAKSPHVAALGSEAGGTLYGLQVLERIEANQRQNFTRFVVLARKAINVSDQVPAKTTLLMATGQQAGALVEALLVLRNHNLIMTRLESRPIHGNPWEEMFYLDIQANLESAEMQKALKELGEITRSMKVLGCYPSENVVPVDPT
Outline: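 His-tagged EcCM domain was Ni-affinity and size-exclusion purified. Post-mixing concentrations were 500 nM enzyme, chorismate at Km (600 µM) and inhibitor 0–500 µM. Rate was the A310 decrease over 30 s, in triplicate, giving IC50.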

[2] = Inhibition of Pseudomonas aeruginosa PAO1 PchB expressed in Escherichia coli BL21(DE3) using isochorismate as substrate assessed as pyruvate production after 10 mins by microplate reader analysis
Outline: (§1)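 Pyruvate output at 25 °C, with PchB at 50 nM in 50 mM potassium phosphate pH 8 started with isochorismate, or Irp9 at 200 nM started with chorismate. Substrate was above the 10 µM Km and inhibitor was varied. Samples taken at 2-min points were quenched in 0.25 g/L DNPH in 1 M HCl and held 10 min at 37 °C. NaOH was added and A515 read, converted to pyruvate by standard curve. Runs were in triplicate, giving IC50.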

[3] = Inhibition of Pseudomonas aeruginosa PAO1 PchB expressed in Escherichia coli BL21(DE3) using isochorismate as substrate assessed as salicylate production by fluorescence spectrometry
Outline: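 Untagged PchB at 50 nM in 50 mM potassium phosphate pH 8. […] Initial velocities at 25 °C were taken from salicylate fluorescence (ex 310/em 430 nm) over 120 s of the linear phase. IC50 came from dose-response percent inhibition.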

[4] = target: T2, Salicylate synthetase, Irp9 (Yersinia enterocolitica, UniProt Q9X9I8); assay: Inhibition of Yersinia enterocolitica Irp9 using chorismate as substrate assessed as pyruvate production after 10 mins by microplate reader analysis; outline: as §1
T2 sequence (Q9X9I8 whole entry): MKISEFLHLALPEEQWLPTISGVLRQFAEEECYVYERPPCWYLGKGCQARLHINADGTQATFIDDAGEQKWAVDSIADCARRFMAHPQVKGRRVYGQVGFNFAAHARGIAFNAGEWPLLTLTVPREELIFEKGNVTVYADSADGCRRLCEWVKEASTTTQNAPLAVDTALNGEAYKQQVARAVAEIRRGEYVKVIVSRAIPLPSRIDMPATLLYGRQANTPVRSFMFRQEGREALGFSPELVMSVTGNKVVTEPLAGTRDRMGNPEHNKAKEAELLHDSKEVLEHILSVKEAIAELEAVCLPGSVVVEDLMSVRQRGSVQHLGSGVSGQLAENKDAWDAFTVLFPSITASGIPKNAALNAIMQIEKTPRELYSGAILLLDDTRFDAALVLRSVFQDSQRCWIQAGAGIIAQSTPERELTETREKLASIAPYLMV

[5] = target: T2, Salicylate synthetase, Irp9; assay: Inhibition of Yersinia enterocolitica Irp9 using chorismate as substrate assessed as salicylate production by fluorescence spectrometry
Outline: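 Irp9 at 100 nM in 50 mM Tris-HCl pH 7.5, 10 mM MgCl2, 10% glycerol. Reaction was started with chorismate, with inhibitor concentration varied. Initial velocities at 25 °C were taken from salicylate fluorescence (ex 310/em 430 nm) over 120 s of the linear phase. IC50 came from the dose-response.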

[6] = Inhibition of Pseudomonas aeruginosa PAO1 PchB
Escherichia coli = assay: Ratio of I50 to Km for Escherichia coli Chorismate mutase
Outline: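 N-His-tagged E. coli chorismate mutase domain (PheA), 500 nM. Chorismate at its Km (600 µM), inhibitor 0–500 µM, all post-mixing. Initial rates from A310 decrease over 30 s, in triplicate. I50 is the concentration giving 50% inhibition at substrate = Km, divided by Km.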

Pseudomonas aeruginosa [7] = assay: Antimicrobial activity against Pseudomonas aeruginosa PAO1 PvdA deletion mutant after 24 hrs by microplate reader analysis in presence of 5 uM FeCl3; assay type: functional, organism-based; settings: PAO1, 24 h
Outline: (§2)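 Overnight LB cultures were diluted to OD600 0.5 in PMH-D medium. Cells were added to PMH-D containing FeCl3, either 5 µM (iron-limited) or 200 µM (iron-rich), with inhibitor at 0–5 mM (DMSO vehicle). Plates were shaken at 37 °C for 24 h. Cells were then pelleted, the medium was removed, and cells were resuspended in LB. A600 was read. Growth was normalized to no-inhibitor cultures to give EC50.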

Pseudomonas aeruginosa [8] = assay: Antimicrobial activity against Pseudomonas aeruginosa PAO1 PchE deletion mutant after 24 hrs by microplate reader analysis in presence of 200 uM FeCl3; assay type: functional, organism-based; outline: as §2
[9] = target: T1, Bifunctional chorismate mutase/prephenate dehydratase; assay: Competitive inhibition of Escherichia coli K-12 EcCM expressed in Escherichia coli BL21 Star (DE3) pLysS using chorismate as substrate
Outline: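 N-terminally His-tagged chorismate mutase domain of pheA, purified by Ni-chelate and size-exclusion chromatography. Enzyme with inhibitor mixed 1:1 with chorismate. Final concentrations: enzyme 500 nM, chorismate 0–2 mM, inhibitor 0–50 µM. Initial rates read as the 30 s decrease in absorbance at 310 nm, giving Ki and inhibition mode.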

Pseudomonas aeruginosa [10] = assay: Antimicrobial activity against Pseudomonas aeruginosa PAO1 PchE deletion mutant after 24 hrs by microplate reader analysis in presence of 5 uM FeCl3; assay type: functional, organism-based; settings: PAO1, 24 h; outline: as §2
[11] = target: T2, Salicylate synthetase, Irp9; assay: Competitive inhibition of Yersinia enterocolitica Irp9 using chorismate as substrate
Outline: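 Stopped-flow kinetics at 25 °C in 50 mM Tris pH 7.5, 10 mM MgCl2, 10% glycerol. Final Irp9 was 100 nM, chorismate 0–40 µM and inhibitor 0–10 µM. Enzyme plus inhibitor was mixed with chorismate. Initial velocities came from the rise in salicylate fluorescence (ex 310 nm, 360 nm cutoff filter) over 30 s. Ki and inhibition mode were derived from these rates.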

Pseudomonas aeruginosa [12] = assay: Antimicrobial activity against Pseudomonas aeruginosa PAO1 PvdA deletion mutant after 24 hrs by microplate reader analysis in presence of 200 uM FeCl3; assay type: functional, organism-based; outline: as §2
Pseudomonas aeruginosa [13] = assay: Antimicrobial activity against wild-type Pseudomonas aeruginosa PAO1 after 24 hrs by microplate reader analysis in presence of 5 uM FeCl3; assay type: functional, organism-based; settings: PAO1, 24 h; outline: as §2
Pseudomonas aeruginosa [14] = assay: Antimicrobial activity against wild-type Pseudomonas aeruginosa PAO1 after 24 hrs by microplate reader analysis in presence of 200 uM FeCl3; assay type: functional, organism-based; outline: as §2
[15] = Competitive inhibition of Pseudomonas aeruginosa PAO1 PchB expressed in Escherichia coli BL21(DE3) using isochorismate as substrate
Outline: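 Untagged PchB at 50 nM final, in 50 mM potassium phosphate pH 8 (plus 1 mM TCEP for stopped-flow runs), at 25 °C. Isochorismate was varied up to 75 µM and inhibitor up to 1.5 µM. Salicylate formation was followed by fluorescence (excitation 310 nm; emission 430 nm or 360 nm cutoff) as linear initial velocities, over 120 s on a cuvette fluorimeter or 30 s by stopped-flow.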

Yersinia enterocolitica = assay: Antimicrobial activity against Yersinia enterocolitica ATCC 9610 after 24 hrs by microplate reader analysis in presence of 5 uM FeCl3; assay type: functional, organism-based; settings: ATCC 9610, 24 h; outline: as §2

Row | SMILES | IC50 [1] | IC50 [2] | IC50 [3] | IC50 [4] | other results
1 | O=C(O)c1cccc(S(=O)(=O)Nc2ccccc2C(=O)O)c1 | 170 µM | 0.22 µM | 0.25 µM | Not Active | IC50 [5]: Not Active
2 | O=C(O)c1cc(S(=O)(=O)Nc2ccccc2C(=O)O)ccc1Br | 200 µM | 0.094 µM | 0.24 µM | Not Active | IC50 [5]: Not Active
3 | O=c1oc2cc(Br)c(O)c(Br)c2s1 | 120 µM | 10 µM | 10 µM |  | 
4 | O=C1S/C(=C/c2cc([N+](=O)[O-])cc([N+](=O)[O-])c2O)C(=O)N1c1ccccc1 | 85 µM | 1.4 µM | 1.4 µM | Not Active | 
5 | O=C(O)C1CC2(C(=O)O)C=CC(O)C(C2)O1 (configuration not stated) |  |  |  |  | Ki [6]: 2 µM; Ratio (Escherichia coli): 0.008
6 | O=P(O)(O)C12CC3CC(CC(C3)C1)C2 |  |  |  |  | Ki [6]: > 5000 µM
7 | COC(=O)Oc1c([N+](=O)[O-])cc2oc(=O)sc2c1[N+](=O)[O-] | 32 µM | 0.53 µM | 0.87 µM |  | EC50 (Pseudomonas aeruginosa [7]): > 5000 µM; EC50 (Pseudomonas aeruginosa [8]): Not Active; Ki [9]: 40 µM; EC50 (Pseudomonas aeruginosa [10]): > 5000 µM; Ki [11]: 0.8 µM; EC50 (Pseudomonas aeruginosa [12]): Not Active; EC50 (Pseudomonas aeruginosa [13]): > 5000 µM; EC50 (Pseudomonas aeruginosa [14]): Not Active; Ki [15]: 0.35 µM; EC50 (Yersinia enterocolitica): 2300 µM
8 | COC(=O)Oc1c(Cl)cc2oc(=O)sc2c1[N+](=O)[O-] | 45 µM | 1.8 µM | 3.3 µM | Not Active | 
